PMI act – activators of human phosphomannose isomerase; P34949; purified human PMI, coupled resazurin fluorescence, 20 min; stronger effect = higher value; 1 = vehicle control, 0 substrate-free wells; activation factor at 20 µM; 0.005% of 190,000 active; AID 1214;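 active means activation factor of 2 or more at 20 µM, relative to plate controls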
PMI act satM6P – activators of human phosphomannose isomerase at near-saturating mannose 6-phosphate. P34949. coupled PMI enzyme assay, resazurin fluorescence, 20 min; stronger effect = higher value; 1 = untreated enzyme, 0 = substrate-free blank. activation factor at 20 µM. AID 1216. 0.34% of 190,000 active;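 active means activation factor of 2 or more at 20 µM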
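Material: human phosphomannose isomerase with PGI, G6PDH, diaphorase coupling enzymes. Quantity: 15 ng/mL PMI. Medium: HEPES pH 7.4 buffer with MgCl2 and Tween-20. Reagent: Near-saturating mannose-6-phosphate, 1.0 mM. Compound: 20 µM single dose. Times: enzyme reaction with compound 20 min at room temperature. Detection: resorufin fluorescence at Ex 544/Em 590 nm.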
m-calpain inh – calpain II (pig) inhibition; purified calpain II, fluorogenic peptide substrate, 30 min; inhibition, % at 16 µM; 0.37% of 220,000 active; AID 1236;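 active means inhibition above about 50%, limit read from the data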
Rad51 HR inh – blocks human Rad51 in homologous recombination | hRad51 DNA strand exchange, fluorescence dequenching | inhibition, % at 10 µM | 0.085% of 200,000 active | AID 1385;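 active means inhibition above 40% at the single screening dose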
Target sequence (Q06609 whole entry, looked up): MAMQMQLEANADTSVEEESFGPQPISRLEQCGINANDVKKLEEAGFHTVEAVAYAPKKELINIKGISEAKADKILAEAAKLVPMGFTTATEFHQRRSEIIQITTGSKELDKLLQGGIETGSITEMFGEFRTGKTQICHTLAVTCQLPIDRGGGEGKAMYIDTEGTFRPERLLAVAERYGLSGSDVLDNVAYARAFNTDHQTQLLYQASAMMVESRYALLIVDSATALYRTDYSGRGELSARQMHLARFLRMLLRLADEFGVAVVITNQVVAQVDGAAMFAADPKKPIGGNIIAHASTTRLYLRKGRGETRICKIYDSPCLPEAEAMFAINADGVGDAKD
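Material: human Rad51–ssDNA filaments; Probe or stimulus: labelled 47-mer dsDNA for strand exchange; Doses: single 10 µM dose; Incubation: 37 °C 15-min filament assembly, 30-min compound preincubation, 15-min exchange; Technique: FRET fluorescence dequenching, excitation 485 nm, emission 520 nm; Measure: Fluorescence-based percent inhibition, control- and blank-normalised; Benchmarks: plate control and blank wells.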
L major viab – Leishmania major promastigote growth inhibition. Leishmania major promastigotes, resazurin fluorescence viability. 9% of 200,000 active. AID 1063. inhibition, % at 10 µM; in the data active means inhibition above about 50%;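 further: promastigotes grown with compound for 44 hours at 28 °C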
WT yeast gro inh – growth inhibition of WT yeast, mitochondrial fusion screen; mitochondrial fusion phenotypic screen, WT strain; inhibition, % at 10 µM; 2.1% of 190,000 active; AID 1362; in the data active means inhibition above about 58%; tested in S. cerevisiae
Hits are given with their value; i = inactive; nt = not tested or not shown. This is a sample that favours compounds with a hit; in the whole collection about 9.8% have one here.

SMILES | PMI act | PMI act satM6P | m-calpain inh | Rad51 HR inh | L major viab | WT yeast gro inh
CCc1nc(N2CCN(C(=O)c3ccccc3)CC2)c(C#N)c2c1COC(C)(C)C2 | i | i | nt | i | i | i
O=C(CCl)Nc1ccc(-c2ccccc2)cc1 | i | i | i | i | 79.2 | i
CCOC(=O)c1sc(NC(=O)c2cccc(S(=O)(=O)N3c4ccccc4CC3C)c2)cc1C (centres undefined) | i | i | i | i | 62 | i
COc1ccc(Nc2nc(N)nc(CSC(=S)N3CCCCC3C)n2)cc1 (centres undefined) | nt | nt | i | nt | nt | nt
COc1cc2c(cc1OC)C(c1ccccc1)CC2=O (centres undefined) | nt | nt | i | i | nt | nt
Cc1cc(C)cc(NC(=O)c2ccc([N+](=O)[O-])o2)c1 | i | i | i | i | 100 | 78
Cc1cccc(NC(=O)c2oc(=O)c3ccccc3c2-c2ccccc2)c1C | i | i | i | i | 80 | i
c1ccc2c(Nc3ccc4c(c3)OCCO4)c3c(nc2c1)CCCC3 | i | i | i | nt | 99 | i
CN1/C(=C\C=N\NC(=O)c2ccccc2Br)C(C)(C)c2ccccc21 | i | i | i | i | 50.1 | i
CC(C)Oc1cccc(NC(=O)c2cnccc2C(F)(F)F)c1 | nt | nt | i | i | nt | nt
Fc1ccc2[nH]c3c(N4CCN(c5ccccc5)CC4)ncnc3c2c1 | i | i | i | i | i | i
CCN(CC)S(=O)(=O)c1cccc(NC(=O)/C=C/c2cccc([N+](=O)[O-])c2)c1 | i | i | i | i | 99.3 | i
CCc1sc(/C=C(/C#N)C(N)=S)cc1[N+](=O)[O-] | i | i | i | i | i | i
O=C(/C=C/c1ccc([N+](=O)[O-])cc1)Nc1ncc([N+](=O)[O-])s1 | i | i | i | i | 83.1 | i
CCN(C(=S)Nc1cc(S(=O)(=O)N2CCOCC2)ccc1Cl)c1cccc2ccccc12 | i | i | i | i | 64.8 | i
COc1ccc(S(=O)(=O)N2CCN(Cc3ccc(Cl)cc3)CC2)cc1 | i | i | i | i | 51 | i
C=CC(=O)N1c2ccccc2Sc2ccc(NC(=O)OCC)cc21 | nt | nt | i | i | i | i
CC1CCc2nc(NC(=O)C3CC3)sc2C1 (centres undefined) | i | i | i | i | i | i
O=[N+]([O-])c1ccccc1CNC(Cc1ccccc1)c1ccccc1 (centres undefined) | i | i | i | i | 90 | i
O=c1oc(-c2ccccc2NS(=O)(=O)c2ccc3ccccc3c2)nc2ccccc12 | i | i | i | i | 92.1 | i
N=c1sccn1CC(=O)Nc1ccc(SC(F)F)cc1 | i | i | i | i | i | i
COc1ccc(CN(CCC(c2ccccc2)c2ccc(OC(C)C)cc2)C(=O)CCl)cc1OC (centres undefined) | i | i | i | i | 100 | i
COCCCNCCOCCOc1ccccc1-c1ccccc1 | i | i | i | nt | i | i
CC1(C)CC(=O)C2=C(C1)Oc1nc3ccccc3cc1C2C(C#N)C#N (centres undefined) | i | i | i | i | 100 | i
O=C(NCCN1CCCOC1=O)C(=O)NCCN1CCCOC1=O | nt | nt | i | nt | nt | nt
SMILES | PMI act | PMI act satM6P | m-calpain inh | Rad51 HR inh | L major viab | WT yeast gro inh
CC(C)(C)NC(=O)C(c1c[nH]c2ccccc12)N(C(=O)Cn1nnc(-c2ccc(F)cc2)n1)c1cccc(O)c1 (centres undefined) | i | i | i | i | i | i
Cc1ccc(-c2nnn(CC(=O)N3CCCCC3)n2)o1 | i | i | i | i | i | i
CS(=O)(=O)Nc1ccc(C2=NN(C(=O)c3ccco3)C(c3ccccc3)C2)cc1 (centres undefined) | i | i | i | i | 67.8 | i
CCN(CC)S(=O)(=O)c1ccc(/C=C/C(=O)Nc2ccc(F)c(F)c2F)cc1 | i | i | i | i | 89 | i
O=C(NNC(=O)c1cccs1)c1ccc([N+](=O)[O-])cc1 | i | i | i | i | i | i
NC1=NC[C@H](c2ccccc2)N1CCc1cccc(F)c1 | nt | nt | i | i | nt | nt
Cc1ccc(C)c(S(=O)(=O)c2c(N)n(/N=C/c3ccco3)c3nc4ccccc4nc23)c1 | i | i | i | i | 93.9 | i
CC1(C)C([N+](=O)[O-])C(c2ccc(Cl)cc2)NC(c2ccc(Cl)cc2)C1[N+](=O)[O-] (centres undefined) | i | i | i | i | i | i
Cc1ccc2nc(NCCCN3CCOCC3)c(C=NCCCN3CCOCC3)c(=O)n2c1 | i | i | i | i | 79 | i
N#Cc1cc(Oc2ccccc2)c(-n2nnc3ccccc32)cc1C#N | i | i | i | i | i | i
NC(=O)C1CCN(CCC(=O)Nc2ccc3c(c2)CCC3)CC1 | i | i | i | i | 80 | i
CCCCCC(/C=N/Nc1ccc(S(=O)(=O)N2CCOCC2)cc1[N+](=O)[O-])=C\c1ccccc1 | i | i | i | i | i | i
COc1cccc(-n2c(CN3CCN(c4ccccc4)CC3)nc3ccc([N+](=O)[O-])cc3c2=O)c1 | i | i | i | i | 63.3 | i
CC1(C)C(c2ccccc2)=NC(c2ccc(Br)cc2)N1O (centres undefined) | i | i | i | i | i | i
CN(C)C(=O)CSc1cccc2cccnc12 | i | i | i | i | 100 | i
Cc1nn(C(=O)c2ccco2)c(C)c1Sc1ccc(Br)cc1 | i | i | i | nt | i | i
CC(=O)c1ccc(NC(=O)C(C)OC(=O)COc2ccc(C#N)cc2)cc1 (centres undefined) | i | i | i | i | i | i
CCc1ccc(-c2cc(C(=O)NCc3ccccn3)c3ccccc3n2)cc1 | i | i | i | i | 97.1 | i
COc1ccc2cc(C(=O)C3CCCN(C(=O)Cc4c(C)noc4C)C3)ccc2c1 (centres undefined) | i | i | i | i | i | i
COc1ccc(C2C(C(=O)c3ccccc3)=C(C)Nc3nc4ccccc4n32)cc1OC (centres undefined) | i | i | i | nt | i | i
O=C(CSc1nc2ccccc2[nH]1)N1CCN(S(=O)(=O)c2ccc(Cl)cc2)CC1 | i | i | i | i | 64 | i
COc1ccc(C(=O)/C(C#N)=N/Nc2ccc([N+](=O)[O-])cc2)cc1 | i | i | i | i | 56.4 | 64.8
CC(C)(C)N1CSC(=S)N(Cc2ccccc2)C1 | i | i | i | i | 91 | i
CNc1nc2cccnc2s1 | nt | nt | i | i | nt | nt
CCOC(=O)c1cc2c(s1)-c1ccccc1CC2 | i | i | i | i | i | i
O=C(CNC(=S)N(CCCN1CCOCC1)Cc1cccs1)N1CCCCCC1 | i | i | i | i | i | i
Cc1ccc(P(C)(=O)c2ccc(C)cc2)cc1 | i | i | i | i | i | i

From PubChem BioAssay
